Legend:
[1] = tested on: people with ASD; conditions: multisite clinical trial; cited from earlier work
[2] = tested on: low-social male rhesus monkeys; test: Face recognition memory, visual paired comparison task; format: in vivo, rhesus macaques (Macaca mulatta)
How it was run: (§1)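 Young adult males trained to breathe via mask-attached nebulizer until 2 min 40 s cumulative breathing. Dosed 0, 25 or 50 IU AVP per 1 mL in 0.4% 4-chlorobutanol/0.9% NaCl vehicle (vehicle as placebo), modified Latin square order, blinded, ≥1-week washout, 0900 dosing. Unique stimulus sets per dose on monitor. Looks +1 each; ln(novel/familiar) analysed by repeated-measures REML mixed model.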

[3] = tested on: low-social male rhesus monkeys; test: Object recognition memory, visual paired comparison task; format: in vivo, rhesus macaques (Macaca mulatta); conditions: nebulized AVP (25 and 50 IU pooled) vs placebo, within-subjects, N = 8, testing began 30 min after nebulization
How it was run: as §1

[4] = tested on: low-social male rhesus monkeys; format: in vivo, rhesus macaques (Macaca mulatta); conditions: N = 8
How it was run: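 Low-social males habituated and given refresher mask training; next day nebulized at 0900 with 0, 25 or 50 IU per 1 mL (diluent placebo), order by modified Latin square, one-week washout. From 30 min post-dose, viewed on a monitor 61 cm from the cage videos of an unfamiliar adult male showing affiliative or aggressive behavior, interspersed with neutral nonsocial bouts, with a unique stimulus set per dose.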

[5] = Pharmacokinetics of nebulized AVP: cisternal CSF AVP levels; format: in vivo, rhesus macaques (Macaca mulatta); conditions: N = 4, ELISA
How it was run: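 Same blinded nebulization at 0900. Sedation with dexmedetomidine (0.015 to 0.075 mg/kg) plus ketamine (5 to 30 mg/kg) at 20 min. Paired cisternal CSF and femoral venous blood sampled at two timepoints per session (30/90 or 60/120 min). Blood-contaminated CSF excluded. Unextracted CSF run by enzyme immunoassay in duplicate. Values given as ratio to matched placebo timepoint, log-transformed, REML mixed model.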

[6] = Pharmacokinetics of nebulized AVP: plasma AVP levels; format: in vivo, rhesus macaques (Macaca mulatta); conditions: N = 4, ELISA
How it was run: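 Nebulized through a face mask for 2 min 40 s of cumulative breathing at 0900 (0, 25 or 50 IU per 1 mL; diluent vehicle as placebo). Sedated with dexmedetomidine/ketamine 20 min later. Femoral blood sampled at two of 30/60/90/120 min, on EDTA, spun 1600×g 4 °C 15 min. Plasma extracted, nitrogen-dried, reconstituted, enzyme immunoassay in duplicate, expressed as ratio to the matched placebo timepoint. Washout ≥1 week.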

[7] = tested on: children with ASD; conditions: 4-wk intranasal AVP treatment, pilot clinical trial; cited from earlier work
[8] = nebulized AVP (25 and 50 IU pooled) vs placebo, within-subjects
[9] = nebulized 25 or 50 IU AVP, 30, 60, 90, 120 min postnebulization

| aggressive responses to conspecific aggressive or affiliative overtures [4, 8] | cisternal CSF AVP levels following AVP nebulization relative to placebo, time course [5, 9] | plasma AVP levels following AVP nebulization relative to placebo, time course [6, 9] | Molecule | core behavioral symptoms in people with ASD [1] | face recognition memory (ratio of looks to novel versus familiar faces) ([2]; nebulized AVP (25 and 50 IU pooled) vs placebo, within-subjects, N = 8, testing began 30 min after nebulization) | recognition memory findings, 25 IU vs 50 IU AVP dose ([2]; nebulized AVP, faces and objects, N = 8) | object recognition memory (ratio of looks to novel versus familiar objects) [3] | affiliative response rate to conspecific aggressive cues [4, 8] | affiliative responses to conspecific affiliative communication cues [4, 8] | affiliative response findings, 25 IU vs 50 IU AVP dose ([4]; nebulized AVP) | aggressive response findings, 25 IU vs 50 IU AVP dose ([4]; nebulized AVP) | CSF AVP level effect, 50 IU vs 25 IU dose ([5]; nebulized AVP) | plasma AVP level effect, 50 IU vs 25 IU dose ([6]; nebulized AVP) | social abilities in children with ASD [7] |
| --- | --- | --- | --- | --- | --- | --- | --- | --- | --- | --- | --- | --- | --- | --- |
|  |  |  | oxytocin [OXT] | neither balovaptan [an AVPR1A antagonist ([49])], nor OXT ([50]), improve core behavioral symptoms |  |  |  |  |  |  |  |  |  |  |
| did not increase | progressive linear increase | quadratic rise and fall | NC(=O)CC[C@@H]1NC(=O)[C@H](Cc2ccccc2)NC(=O)[C@H](Cc2ccc(O)cc2)NC(=O)[C@@H](N)CSSC[C@@H](C(=O)N2CCC[C@H]2C(=O)N[C@@H](CCCN=C(N)N)C(=O)NCC(N)=O)NC(=O)[C@H](CC(N)=O)NC1=O [AVP, [ARG8]-vasopressin] |  | rescued | did not differ between the 25 and 50 IU AVP doses | did not differ between treatment conditions | no treatment-related difference | reciprocated affiliative communication cues with species-typical affiliative responses | did not differ between the 25 and 50 IU AVP doses | did not differ between the 25 and 50 IU AVP doses | consistently stronger in the 50 IU AVP dose compared to the 25 IU AVP dose | consistently stronger in the 50 IU AVP dose compared to the 25 IU dose | improves empathic accuracy, facial emotion recognition, and social abilities |
|  |  |  | CN1Cc2cc(Cl)ccc2-n2c(nnc2[C@H]2CC[C@H](Oc3ccccn3)CC2)C1 [balovaptan] | neither balovaptan [an AVPR1A antagonist ([49])], nor OXT ([50]), improve core behavioral symptoms |  |  |  |  |  |  |  |  |  |  |

— publication PMC11626171 (Proceedings of the National Academy of Sciences of the …, 2024)
